Measurements as given in publication PMC9674260 (Proceedings of the National Academy of Sciences of the …, 2022).
Where two headings read alike, the source gives them in different places. One block for each molecule: values may come before it.

Experiments:
[1] = test system: AT2 cells in alveolospheres; type: cell-based, mouse; settings: LGK974 alone, 2 wk
LRP6 E1 = molecular target: T1, LRP6 E1 (Homo sapiens, UniProt O75581); experiment: SPR binding to immobilized LRP6 E1 domain
T1 sequence (O75581 20-326): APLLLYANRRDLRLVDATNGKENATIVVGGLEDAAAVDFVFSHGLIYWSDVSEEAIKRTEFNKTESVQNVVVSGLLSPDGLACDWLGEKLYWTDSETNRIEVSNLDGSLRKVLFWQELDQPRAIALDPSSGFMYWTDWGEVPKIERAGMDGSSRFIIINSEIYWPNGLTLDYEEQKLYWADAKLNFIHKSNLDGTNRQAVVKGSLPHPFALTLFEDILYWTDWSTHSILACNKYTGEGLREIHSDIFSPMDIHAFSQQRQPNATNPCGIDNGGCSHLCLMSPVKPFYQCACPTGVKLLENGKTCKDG

LRP6 E1-E2 = experiment: SPR binding to immobilized LRP6 E1-E2; parameters: species or system human
[2] = molecular target: LRP6 E3-E4 domains (human); experiment: SPR
[3] = molecular target: LRP6 E1-E2 domains (human); experiment: SPR
LRP6 E2 = settings: read-out: KD, binding to E2 alone; previously reported; cited from earlier work
[4] = test system: Wnt1/sFRP-1 binding to LRP6-E1-E2; experiment: SPR competition with Wnt1/sFRP-1 for LRP6-E1-E2; parameters: species or system human; settings: surface coated with LRP6-E1-E2 and saturated with competitor
Procedure, shortened: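 The SPR surface was coated with LRP6-E1-E2, then saturated with competitor or given buffer only. Wnt1/sFRP-1 (purified recombinant complex), competitor, or a mixture of the two was injected immediately afterward. Wnt1/sFRP-1 binding signal with or without competitor was inspected manually.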

LRP6 E3-E4 = experiment: SPR binding to immobilized LRP6 E3-E4; parameters: species or system human
MC3T3-E1 cells = experiment: Osteogenic differentiation of MC3T3-E1 cells; type: cell-based, murine; settings: MC3T3-E1 in om+ medium, 21 d; 5 µM Lr-EET-3.5, 1 µg SOST, 1 µM FabYW210 and FabYW211; four independent assays
Procedure, shortened: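 MC3T3-E1 cells were grown in differentiation medium (50 µg/mL ascorbate-2-phosphate, 10 mM β-glycerophosphate) or in control medium without these factors, plus LRP6-binding reagents (Fabs 1 µM, test compound 5 µM). Mineralized nodules were stained with alizarin red S at 21 d, and nodule area above the control-medium background was quantified. Bglap mRNA was measured by qRT-PCR after 1 wk. Values are means of four independent assays, with SD and one-way ANOVA.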

[5] = molecular target: LRP6 E1-E2 domains (human); experiment: SPR; remark: listed apart in the source
[6] = molecular target: T2, full-length extracellular domain of LRP6 (E1-E4) (human, UniProt O75581 20-1370); experiment: SPR
T2 sequence: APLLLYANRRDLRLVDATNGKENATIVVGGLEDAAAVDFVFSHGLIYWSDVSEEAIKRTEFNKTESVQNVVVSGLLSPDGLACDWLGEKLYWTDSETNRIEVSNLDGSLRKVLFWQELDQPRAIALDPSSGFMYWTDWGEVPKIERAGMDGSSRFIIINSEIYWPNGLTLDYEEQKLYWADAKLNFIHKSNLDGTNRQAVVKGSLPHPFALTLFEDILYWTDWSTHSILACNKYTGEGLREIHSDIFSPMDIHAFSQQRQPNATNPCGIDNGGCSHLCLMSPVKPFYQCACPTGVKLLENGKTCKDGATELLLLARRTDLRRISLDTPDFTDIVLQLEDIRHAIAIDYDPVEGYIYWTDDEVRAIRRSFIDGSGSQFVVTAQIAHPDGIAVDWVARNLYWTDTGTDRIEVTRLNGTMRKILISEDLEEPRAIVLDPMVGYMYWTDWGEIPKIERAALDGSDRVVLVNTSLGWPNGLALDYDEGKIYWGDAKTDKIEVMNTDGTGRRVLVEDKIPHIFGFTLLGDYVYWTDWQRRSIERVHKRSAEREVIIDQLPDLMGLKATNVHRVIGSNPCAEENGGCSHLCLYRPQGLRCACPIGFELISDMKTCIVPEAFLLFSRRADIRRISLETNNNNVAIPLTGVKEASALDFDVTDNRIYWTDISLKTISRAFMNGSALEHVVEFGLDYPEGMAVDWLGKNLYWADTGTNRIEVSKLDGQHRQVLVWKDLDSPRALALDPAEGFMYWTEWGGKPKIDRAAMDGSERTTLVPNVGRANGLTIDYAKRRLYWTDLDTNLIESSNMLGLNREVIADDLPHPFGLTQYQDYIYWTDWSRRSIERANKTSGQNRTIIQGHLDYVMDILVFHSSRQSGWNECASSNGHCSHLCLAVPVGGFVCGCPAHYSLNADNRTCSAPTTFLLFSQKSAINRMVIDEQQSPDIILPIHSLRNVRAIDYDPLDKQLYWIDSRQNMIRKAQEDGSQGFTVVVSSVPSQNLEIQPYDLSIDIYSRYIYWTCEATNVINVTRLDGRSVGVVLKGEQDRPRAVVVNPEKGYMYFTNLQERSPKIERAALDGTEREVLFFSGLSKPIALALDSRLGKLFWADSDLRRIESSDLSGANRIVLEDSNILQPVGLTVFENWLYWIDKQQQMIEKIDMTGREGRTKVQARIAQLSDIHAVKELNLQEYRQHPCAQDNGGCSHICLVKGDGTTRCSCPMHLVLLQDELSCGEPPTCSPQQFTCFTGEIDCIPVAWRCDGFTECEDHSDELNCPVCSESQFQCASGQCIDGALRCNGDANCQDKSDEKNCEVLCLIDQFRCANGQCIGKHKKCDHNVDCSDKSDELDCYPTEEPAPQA

binding to E1 alone on addition of Lr-EET-3.5 (LRP6 E1; SPR competition, 500 nM Lr-EET-3.5): completely blocked
effect on binding of WNT1/sFRP-1 to LRP6 [4]: antagonistic effect
KD, E3-E4 (LRP6 E3-E4; two state model): no interaction detected
Molecule: SOST: natural Wnt inhibitor sclerostin
Kd (LRP6 E2): 1300 nM
inhibition of matrix mineralization (alizarin red-S staining) (MC3T3-E1 cells): comparable

KD in the presence of Lr-EET-3.5 [3]: 47 nM
Kd [3]: 3.3 nM
Molecule: sclerostin (SOST) (from UniProt Q9BQB4 24-213) (natural protein)

KD in the presence of Lr-EET-3.5 [6]: 41 nM
Kd [6]: 3.8 nM
B2: sclerostin (SOST) (natural protein)
chain: QGWQAFKNDATEIIPELGEYPEPPPELENNKTMNRAENGGRPPHHPFETKDVSEYSCRELHFTRYVTDGPCRSAKPVTELVCSGQCGPARLLPNAIGRGKWWRPSGPDFRCIPDRYRAQRVQLLCPGGEAPRARKVRLVASCKCKRLTRFHNQSELKDFGTEAARPQKGRKPRPRARSAKANQAELENAY

The next lines start with the molecule.

Molecule: Cc1cc(-c2ncc(CC(=O)Nc3ccc(-c4cnccn4)cn3)cc2C)ccn1 [LGK974]
AT2 proliferation and formation of alveolospheres [1]: abrogated AT2 proliferation and the formation of alveolospheres

Molecule: DKK1: natural Wnt inhibitor Dickkopf-1
KD, E1 alone (LRP6 E1; SPR, no competitor, two state model): no detectable binding
KD, E1-E2 in the presence of Lr-EET-3.5 (LRP6 E1-E2; surface saturated with 500 nM Lr-EET-3.5 and 500 nM CKP in every dilution): ablated the binding

Molecule: Dickkopf-1 (DKK1) (from UniProt O94907 32-266) (natural protein)
Kd [2]: 43 nM
Kd [3]: 135 nM

B1: WNT1/secreted frizzled related protein 1 (sFRP-1) complex (complex)
chain 1: ANSSGRWWGIVNVASSTNLLTDSKSLQLVLEPSLQLLSRKQRRLIRQNPGILHSVSGGLQSAVRECKWQFRNRRWNCPTAPGPHLFGKIVNRGCRETAFIFAITSAGVTHSVARSCSEGSIESCTCDYRRRGPGGPDWHWGGCSDNIDFGRLFGREFVDSGEKGRDLRFLMNLHNNEAGRTTVFSEMRQECKCHGMSGSCTVRTCWMRLPTLRAVGDVLRDRFDGASRVLYGNRGSNRASRAELLRLEPEDPAHKPPSPHDLVYFEKSPNFCTYSGRLGTAGTAGRACNSSSPALDGCELLCCGRGHRTRTQRVTERCNCTFHWCCHVSCRNCTHTRVLHECL
chain 2: SEYDYVSFQSDIGPYQSGRFYTKPPQCVDIPADLRLCHNVGYKKMVLPNLLEHETMAEVKQQASSWVPLLNKNCHAGTQVFLCSLFAPVCLDRPIYPCRWLCEAVRDSCEPVMQFFGFYWPEMLKCDKFPEGDVCIAMTPPNATEASKPQGTTVCPPCDNELKSEAIIEHLCASEFALRMKIKEVKKENGDKKIVPKKKKPLKLGPIKKKDLKKLVLYLKNGADCPCHQLDNLSHHFLIMGRKVKSQYLLTAIHKWDKKNKEFKNFMKKMKNHECPTFQSVFK
interaction with E3-E4 (LRP6 E3-E4; Wnt1/sFRP-1 as analyte): no interaction detected
Kd [5]: 3.4 nM
Kd (LRP6 E1-E2; read-out: KD, E1-E2, Wnt1/sFRP-1 as analyte, 1:1 binding model): 3.4 nM
Kd [6]: 6 nM
